In PMC4241044 (Journal of Clinical Pharmacology, 2014):
Read-outs that look alike come from different tables or passages of the source. Marks after values point to notes of the source that are not given here.

Legend:
Factor Xa activity = Factor Xa activity (Homo sapiens, UniProt P00742); experiment: Factor Xa inhibition in plasma; type: in vivo
Safety and tolerability = type: in vivo, human
How it was run: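 Monitoring was continuous and covered bleeding events and other treatment-emergent adverse events, with severity and relation to study drugs. Vital signs, ECG, haematology, clinical chemistry, PT/aPTT and urinalysis were checked, plus regular physical examinations. Subjects were grouped by Cockcroft–Gault CLCR. […] Analysis included all subjects receiving ≥1 study-drug dose.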

[1] = Rivaroxaban urine pharmacokinetics; type: in vivo, human; conditions: arithmetic mean (SD); for CL renal: human, urine and plasma, oral, CLR, renal clearance
[2] = type: in vivo, human; conditions: for AUC(0-inf) / Cmax / Vd/F / Tmax / half-life: human, plasma, oral; for Tmax: median (minimum–maximum); for half-life: t½; for increase in AUC∞ / increase in Cmax: compared with normal renal function; for DNAUC∞ (dose-normalized AUC∞) / DNCmax (dose-normalized Cmax): dose-normalized to 10 mg
[3] = steady-state erythromycin; previous Phase I drug–drug interaction study; cited from earlier work
prothrombin time (PT) = experiment: Prothrombin time prolongation in plasma; type: in vivo, human
How it was run: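 Subjects were grouped by mean of two Cockcroft–Gault CLCR estimates: ≥80 (normal), 50–79 (mild) and 30–49 mL/min (moderate). […] PT blood was drawn at −1 h (baseline) and 0.5–48 h post-dose. […] Log-transformed geometric mean ratios with 90% CI; completers only.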

[4] = previous study, cited from earlier work
[5] = 2.5–10 mg dose range under fasting conditions and 10–20 mg dose range under fed conditions; ref previous Phase I studies; cited from earlier work
[6] = cited from earlier work
[7] = Erythromycin trough plasma concentrations, attainment of steady state; type: in vivo, human; conditions: erythromycin 500 mg tid, visual inspection
How it was run: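 Erythromycin 500 mg tid was given for 6 days in treatment periods 2 and 3. Trough plasma was sampled before the morning erythromycin dose on days 2–6 and on the morning of day 7, then stored frozen. Assay was LC/MS/MS after methanol protein precipitation, on a reverse-phase column at 40 °C. Steady state was judged visually from concentration–time plots.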

[8] = Moderate RI, rivaroxaban 10 mg + erythromycin 500 mg tid
[9] = mild renal impairment vs normal renal function, rivaroxaban 10 mg
[10] = moderate renal impairment vs normal renal function, rivaroxaban 10 mg
[11] = normal renal function, rivaroxaban 10 mg + erythromycin vs rivaroxaban alone
[12] = rivaroxaban 5 mg + erythromycin 500 mg tid, mild renal impairment
[13] = rivaroxaban 5 mg + erythromycin 500 mg tid, moderate renal impairment
[14] = rivaroxaban 10 mg + erythromycin 500 mg tid, mild renal impairment
[15] = rivaroxaban 10 mg + erythromycin 500 mg tid, moderate renal impairment
[16] = rivaroxaban 10 mg + erythromycin 500 mg tid, normal renal function
[17] = Mild RI, rivaroxaban 10 mg + erythromycin 500 mg tid
[18] = 10 mg, geometric mean, Normal RF, rivaroxaban 10 mg
[19] = 10 mg, rivaroxaban 10 mg, mild renal impairment, arithmetic mean (SD)
[20] = rivaroxaban 5 mg + erythromycin 500 mg tid, mild renal impairment, arithmetic mean (SD)
[21] = rivaroxaban 5 mg + erythromycin 500 mg tid, moderate renal impairment, arithmetic mean (SD)
[22] = rivaroxaban 10 mg + erythromycin 500 mg tid, normal renal function, arithmetic mean (SD)
[23] = rivaroxaban 10 mg + erythromycin 500 mg tid, moderate renal impairment, arithmetic mean (SD)
[24] = mild renal impairment, rivaroxaban 10 mg with steady-state erythromycin, rivaroxaban 10 mg alone
[25] = mild renal impairment, rivaroxaban 10 mg
[26] = moderate renal impairment, rivaroxaban 10 mg with steady-state erythromycin, rivaroxaban 10 mg alone
[27] = moderate renal impairment, rivaroxaban 10 mg

Sequence of Factor Xa activity (P00742 235-488 limits assumed): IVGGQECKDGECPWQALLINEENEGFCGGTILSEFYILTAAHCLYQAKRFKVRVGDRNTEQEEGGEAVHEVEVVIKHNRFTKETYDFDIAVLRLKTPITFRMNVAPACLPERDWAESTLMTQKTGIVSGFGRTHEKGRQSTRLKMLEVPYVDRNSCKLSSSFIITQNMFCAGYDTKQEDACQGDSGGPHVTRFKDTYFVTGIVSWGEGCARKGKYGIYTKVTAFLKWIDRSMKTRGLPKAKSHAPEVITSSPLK
Sequence of Factor Xa activity (P00742 41-179 partner limits assumed): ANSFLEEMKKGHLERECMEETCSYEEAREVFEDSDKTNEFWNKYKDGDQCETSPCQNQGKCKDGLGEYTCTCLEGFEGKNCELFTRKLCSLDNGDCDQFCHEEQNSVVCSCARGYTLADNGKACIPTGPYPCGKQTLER

## O=C(NC[C@H]1CN(c2ccc(N3CCOCC3=O)cc2)C(=O)O1)c1ccc(Cl)s1 [Rivaroxaban, rivaroxaban]
Factor Xa activity; [8]
  Factor Xa inhibition AUC0–48h, geometric mean: 842.3
  Factor Xa inhibition Emax, geometric mean: 53.61
Factor Xa activity; Normal RF, rivaroxaban 10 mg
  Factor Xa inhibition AUC0–48h, geometric mean: 593.43
  Factor Xa inhibition Emax, geometric mean: 39.38
Factor Xa activity; [9]
  increase in Factor Xa inhibition AUC0–48h: approximately 16%
  increase in Factor Xa inhibition Emax: ~17%
Factor Xa activity; [10]
  increase in Factor Xa inhibition AUC0–48h: approximately 3%
  increase in Factor Xa inhibition Emax: ~17%
Factor Xa activity; [11]
  Factor Xa inhibition AUC0–48h lower by: approximately 8%
  increase in Factor Xa inhibition Emax: approximately 18%
Safety and tolerability; 1 NRF, 3 moderate RI, all mild in intensity, of 29 enrolled
  subjects reporting bleeding events: Four
Safety and tolerability; single dose 5 mg or 10 mg, regardless of renal function and erythromycin co-administration
  tolerability: well tolerated
[1]; [12]
  CL renal: 15.9 mL/min
  Ae, cumulative amount excreted into the urine over 48 hours: 1.56 (0.692) mg
[1]; [13]
  CL renal: 9.25 mL/min
  Ae, cumulative amount excreted into the urine over 48 hours: 1.04 (0.531) mg
[1]; [14]
  CL renal: 19.2 mL/min
  Ae, cumulative amount excreted into the urine over 48 hours: 3.29 (0.893) mg
[1]; [15]
  CL renal: 13.3 mL/min
  Ae, cumulative amount excreted into the urine over 48 hours: 2.74 (1.10) mg
[1]; [16]
  CL renal: 34.3 mL/min
  Ae, cumulative amount excreted into the urine over 48 hours: 4.80 (0.851) mg
[1]; rivaroxaban 10 mg, mild renal impairment
  Ae, cumulative amount excreted into the urine over 48 hours: 2.49 (0.697) ^a mg
[1]; rivaroxaban 10 mg, moderate renal impairment
  Ae, cumulative amount excreted into the urine over 48 hours: 1.30 (0.654) mg
[1]; rivaroxaban 10 mg, normal renal function
  Ae, cumulative amount excreted into the urine over 48 hours: 3.51 (0.773) mg
[2]; [17]
  AUC∞, geometric mean: 3,078.7 ng · h/mL
  Cmax, geometric mean: 277.2 ng/mL
[2]; [8]
  Cmax, geometric mean: 292.42 ng/mL
[2]; Moderate RI, rivaroxaban 10 mg + erythromycin 500 mg tid, n = 7
  AUC∞, geometric mean: 3,475.5 ^a ng · h/mL
[2]; Normal RF, rivaroxaban 10 mg
  Cmax, geometric mean: 178.17 ng/mL
[2]; 10 mg, geometric mean, Mild RI, rivaroxaban 10 mg
  AUC(0-inf): 2000 ng·h/mL
[2]; 10 mg, geometric mean, Moderate RI, rivaroxaban 10 mg
  AUC(0-inf): 2040 ng·h/mL
[2]; [18]
  AUC(0-inf): 1750 ng·h/mL
  Cmax: 178 ng/mL
[2]; [19]
  AUC(0-inf): 2020 ng·h/mL
  Vd/F: 77.3 L
  half-life: 9.9 h
[2]; 10 mg, rivaroxaban 10 mg, mild renal impairment
  Tmax: 3 h
[2]; 10 mg, rivaroxaban 10 mg, moderate renal impairment
  Tmax: 3 h
[2]; [20]
  AUC(0-inf): 1970 ng·h/mL
  Vd/F: 37.5 L
  DNAUC∞ (dose-normalized AUC∞): 3,935 (1,671) ng · h/mL
  DNCmax (dose-normalized Cmax): 358 (109) ng/mL
[2]; [21]
  AUC(0-inf): 1980 ng·h/mL
  half-life: 10 h
  DNAUC∞ (dose-normalized AUC∞): 3,961 (1,020) ng · h/mL
  DNCmax (dose-normalized Cmax): 329 (104) ng/mL
[2]; [22]
  AUC(0-inf): 2470 ng·h/mL
  Cmax: 256 ng/mL
  Vd/F: 44.2 L
[2]; [23]
  Cmax: 323 ng/mL
  Vd/F: 40.9 L
[2]; rivaroxaban 10 mg + erythromycin 500 mg tid, mild renal impairment, arithmetic mean (SD)
  Vd/F: 46 L
[2]; [12]
  Tmax: 3 h
[2]; [15]
  Tmax: 3 h
[2]; [24]
  increase in AUC∞: approximately 76%
  increase in Cmax: ~56%
[2]; [25]
  increase in AUC∞: approximately 15%
  increase in Cmax: ~23%
[2]; [26]
  increase in AUC∞: ~99%
  increase in Cmax: ~64%
[2]; [27]
  increase in AUC∞: approximately 17%
  increase in Cmax: ~36%
[3]
  increase in AUC∞: approximately 34%
  increase in Cmax: approximately 34%
Prothrombin time (PT); [17]
  Prothrombin time AUC0–48h, geometric mean: 118.7
  Prothrombin time Emax, geometric mean: 9.85
Prothrombin time (PT); [8]
  Prothrombin time AUC0–48h, geometric mean: 115.1
  Prothrombin time Emax, geometric mean: 10.02
Prothrombin time (PT); Normal RF, rivaroxaban 10 mg
  Prothrombin time AUC0–48h, geometric mean: 67.82
  Prothrombin time Emax, geometric mean: 8.24
Prothrombin time (PT); [9]
  increase in PT Emax: ~5%
Prothrombin time (PT); [10]
  change in PT AUC0–48h: did not seem to change significantly
  change in PT Emax: did not seem to change significantly
Prothrombin time (PT); [11]
  increase in PT AUC0–48h: approximately 22%
  increase in PT Emax: ~10%
[4]; mild renal impairment vs normal renal function
  increase in AUC∞: approximately 44%
[4]; moderate renal impairment vs normal renal function
  increase in AUC∞: ~52%
[5]
  dose proportionality (based on AUC): dose-proportional
[6]
  dose metabolized via CYP2J2: 14%
  dose metabolized via CYP3A4/3A5: approximately 18%
  dose metabolized via CYP-independent hydrolysis: 14%
  drug excreted unchanged by the kidneys: approximately 36%
[6]; via CYP3A4/3A5, CYP2J2 and CYP-independent mechanisms
  fraction of the absorbed dose hepatically metabolized: approximately two-thirds
[6]; via P-gp-mediated and ABCG2-mediated secretion
  fraction of the absorbed dose eliminated as unchanged drug in the urine: third

## CC[C@H]1OC(=O)[C@H](C)[C@@H](O[C@H]2C[C@@](C)(OC)[C@@H](O)[C@H](C)O2)[C@H](C)[C@@H](O[C@@H]2O[C@H](C)C[C@H](N(C)C)[C@H]2O)[C@](C)(O)C[C@@H](C)C(=O)[C@H](C)[C@@H](O)[C@]1(C)O [erythromycin]
[7]
  attainment of steady-state plasma concentrations: obtained by the morning of day 5
